Test results published in ChEMBL document CHEMBL6127097, “Structure-Guided Discovery of cis-Hexahydro-pyrido-oxazinones as Reversible, Drug-like Monoacylglycerol Lipase Inhibitors” (J Med Chem, 2024).
Activity calls are given as the source filed them. The rule behind the calls is not given here.

Assays:
[1] = Octanol-water partition coefficient, logD of the compound at pH 7.4 incubated for 1.5 hrs by shake flask based LC-UV/MS analysis; type: physicochemical; conditions: pH 7.4, 1.5 h, 1.5 h
How it was run: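 CAMDIS shake-flask variant. 10 mM DMSO stock is diluted into 25 mM phosphate pH 7.4 over a 1-octanol-impregnated PVDF membrane and shaken 1.5 h at 21 °C, at two octanol/buffer ratios, in triplicate. Remaining aqueous concentration is read by LC/MS; logD comes from the difference with and without octanol.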

[2] = Chemical stability at pH 8 incubated for 2 hrs; type: physicochemical; conditions: buffer, pH 8, 2 h
How it was run: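 Compound was held in aqueous buffer at the stated pH for 2 h at 37 °C.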

[3] = Clearance in human microsomes; type: ADME, Microsome
[4] = Clearance in human hepatocytes assessed per 10 million cells; type: ADME, cell-based, Hepatocyte; conditions: read-out: CLH
[5] = Clearance in rat hepatocytes assessed per 10 million cells; type: ADME, cell-based, Hepatocyte
[6] = Cmax in Wistar rat at 5 mg/kg, po measured upto 24 hrs by LC-MS/MS analysis; type: ADME, organism-based; conditions: in vivo
How it was run: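 Male Wistar rats (N = 3 per group) received a single dose. The i.v. dose was 1 mg/kg in NMP/0.9% NaCl 30:70. The p.o. dose was 5 mg/kg in NMP/HPMC/diisooctyl sulfosuccinate 10:90. Blood was taken into K2EDTA from 0.083 (i.v.) or 0.25 h to 24 h. Plasma was assayed by LC-MS/MS and analysed non-compartmentally.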

[7] = Cmax in Wistar rat at 10 mg/kg, ip measured upto 24 hrs by LC-MS/MS analysis; type: ADME, organism-based; conditions: in vivo
[8] = Ratio of drug concentration in Wistar rat brain to plasma at 10 mg/kg, ip measured upto 7 hrs by LC-MS/MS analysis; type: ADME, organism-based
How it was run: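 Male Wistar rats, single dose. i.v. in NMP/0.9% NaCl 30:70; p.o. and i.p. in NMP/HPMC/diisooctyl sulfosuccinate 10:90; 3 per i.v./p.o. group, 6 i.p. K2EDTA plasma sampled 0.083–7 h, plus 24 h for i.v./p.o.; brain and CSF at 1, 2, 7 h (i.p. only). LC-MS/MS, noncompartmental analysis.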

CYP3A4 = CYP3A4 (Homo sapiens, UniProt P08684); assay: Inhibition of CYP3A4 (unknown origin) at 10 uM relative to control; type: ADME
[9] = Phototoxicity in mouse 3T3 cells; type: toxicity, cell-based; conditions: nih3t3
[10] = Average drug concentration in mouse plasma at 10 mg/kg, ip measured after 4 hrs; type: ADME, organism-based; conditions: in vivo
How it was run: (§1)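 Mice received 3, 10 or 30 mg/kg i.p. The compound was dissolved in DMSO/Tween 80 (1:1) and diluted with 8 parts saline (NaCl/DMSO/TW80 80/10/10). Plasma was taken 4 h after injection and average concentrations reported.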

[11] = Average drug concentration in mouse plasma at 30 mg/kg, ip measured after 4 hrs; type: ADME, organism-based; conditions: in vivo; how it was run: as §1
[12] = Drug concentration in mouse CSF at 30 mg/kg, ip measured after 8 hrs; type: ADME, organism-based, Cerebrospinal fluid; conditions: read-out: Ct
[13] = Drug concentration in mouse CSF at 30 mg/kg, ip measured after 16 hrs; type: ADME, organism-based, Cerebrospinal fluid; conditions: read-out: Ct
[14] = biological target: T1, Monoglyceride lipase (Rattus norvegicus) (UniProt Q8R431); assay: Binding affinity to rat MAGL assessed as association rate constant by SPR analysis
T1 sequence (whole entry): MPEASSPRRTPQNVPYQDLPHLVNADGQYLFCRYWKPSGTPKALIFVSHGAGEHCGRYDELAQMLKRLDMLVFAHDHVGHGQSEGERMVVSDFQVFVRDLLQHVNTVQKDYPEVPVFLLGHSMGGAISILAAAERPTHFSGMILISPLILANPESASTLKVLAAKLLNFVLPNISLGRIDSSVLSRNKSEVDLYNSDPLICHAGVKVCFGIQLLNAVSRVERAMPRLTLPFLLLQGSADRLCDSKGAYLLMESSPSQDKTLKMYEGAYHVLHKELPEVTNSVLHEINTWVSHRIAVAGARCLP
How it was run: (§2)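 Human or rat MAGL was immobilized by amine coupling without ethanolamine quenching. Runs were done at 18 °C in 10 mM HEPES, 150 mM NaCl, 0.05% P20, 50 µM EDTA, pH 7.4, with 1% DMSO. Single-cycle kinetics used five concentrations, top 1 µM in 2-fold steps, at 30 µL/min, giving kon, koff and Kd.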

[15] = biological target: T2, Monoglyceride lipase (Homo sapiens) (UniProt Q99685); assay: Binding affinity to human MAGL assessed as dissociation rate constant by SPR analysis; how it was run: as §2
T2 sequence (whole entry): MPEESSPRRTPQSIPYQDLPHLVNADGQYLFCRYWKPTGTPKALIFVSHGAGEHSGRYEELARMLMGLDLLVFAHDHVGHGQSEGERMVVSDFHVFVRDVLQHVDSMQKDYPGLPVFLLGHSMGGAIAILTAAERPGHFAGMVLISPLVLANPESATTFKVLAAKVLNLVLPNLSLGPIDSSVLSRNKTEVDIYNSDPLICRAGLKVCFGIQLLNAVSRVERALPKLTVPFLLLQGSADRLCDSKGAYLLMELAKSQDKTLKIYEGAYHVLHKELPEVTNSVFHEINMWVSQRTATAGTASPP

Mus musculus = assay: Downregulation of brain AA level in ip dosed mouse measured after 4 hrs; type: functional, organism-based; conditions: dose 3-30 mg/kg
How it was run: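 Mice received 3, 10 or 30 mg/kg i.p. in NaCl/DMSO/Tween 80 (80/10/10) and were sacrificed after 4 h. Arachidonic acid in brain extracts was measured by LC/MS.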

[16] = biological target: T3, Monoglyceride lipase (Mus musculus) (UniProt O35678); assay: In vivo receptor occupancy at MAGL receptor in mouse at 3 mg/kg, ip measured after 4 hrs; type: functional, organism-based
T3 sequence (whole entry): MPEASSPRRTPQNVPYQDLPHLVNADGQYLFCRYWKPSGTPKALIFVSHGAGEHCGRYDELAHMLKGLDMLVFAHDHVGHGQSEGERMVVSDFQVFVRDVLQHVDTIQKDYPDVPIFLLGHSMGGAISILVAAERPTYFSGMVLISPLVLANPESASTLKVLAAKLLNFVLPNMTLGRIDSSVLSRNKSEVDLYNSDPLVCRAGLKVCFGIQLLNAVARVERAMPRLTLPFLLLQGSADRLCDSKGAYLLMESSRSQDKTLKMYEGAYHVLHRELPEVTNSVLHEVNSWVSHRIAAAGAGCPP

[17] = biological target: Fatty acid amide hydrolase (Mus musculus) (UniProt O08914); assay: Inhibition of FAAH in mouse brain lysates at 10 uM by ABPP assay
Chain of Fatty acid amide hydrolase (Mus musculus) (O08914 whole entry, looked up): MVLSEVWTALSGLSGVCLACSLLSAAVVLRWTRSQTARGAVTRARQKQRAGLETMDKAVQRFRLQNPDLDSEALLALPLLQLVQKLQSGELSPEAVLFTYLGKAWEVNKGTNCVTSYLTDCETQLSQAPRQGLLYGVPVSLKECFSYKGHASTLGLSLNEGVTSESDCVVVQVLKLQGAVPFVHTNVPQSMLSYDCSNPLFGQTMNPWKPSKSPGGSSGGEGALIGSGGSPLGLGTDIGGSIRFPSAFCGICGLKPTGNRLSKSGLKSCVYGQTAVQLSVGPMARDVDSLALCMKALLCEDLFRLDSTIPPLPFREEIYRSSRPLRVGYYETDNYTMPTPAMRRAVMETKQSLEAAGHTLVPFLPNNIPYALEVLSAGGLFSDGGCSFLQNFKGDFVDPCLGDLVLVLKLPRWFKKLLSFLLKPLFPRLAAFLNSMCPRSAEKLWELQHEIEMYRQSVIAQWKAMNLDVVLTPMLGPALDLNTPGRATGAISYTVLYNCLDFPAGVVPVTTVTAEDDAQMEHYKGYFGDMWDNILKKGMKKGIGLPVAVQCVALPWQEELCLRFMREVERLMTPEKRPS

Chain of CYP3A4 (P08684 whole entry): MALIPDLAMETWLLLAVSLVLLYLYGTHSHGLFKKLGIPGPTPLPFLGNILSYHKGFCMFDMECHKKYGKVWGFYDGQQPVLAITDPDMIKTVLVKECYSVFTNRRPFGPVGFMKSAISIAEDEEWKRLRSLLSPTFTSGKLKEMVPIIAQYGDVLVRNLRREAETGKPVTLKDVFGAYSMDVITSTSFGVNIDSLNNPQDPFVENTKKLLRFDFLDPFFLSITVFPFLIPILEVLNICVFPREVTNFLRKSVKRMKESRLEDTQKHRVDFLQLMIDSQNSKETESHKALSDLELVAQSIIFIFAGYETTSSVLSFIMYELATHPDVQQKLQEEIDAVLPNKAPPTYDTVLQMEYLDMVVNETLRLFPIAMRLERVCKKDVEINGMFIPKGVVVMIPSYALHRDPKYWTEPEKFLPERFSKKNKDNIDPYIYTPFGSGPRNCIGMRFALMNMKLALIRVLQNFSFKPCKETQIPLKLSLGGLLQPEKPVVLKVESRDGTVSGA

| SMILES | logD [1] | Stability [2] | microsomal CLint [3] | hepatocyte CLint [4] | hepatocyte CLint [5] | Cmax [6] | Cmax [7] | Kp at 7 h [8] | inhibition at 10 µM (CYP3A4) | Activity [9] | Cave [10] | Cave [11] | concentration at 8 h [12] | concentration at 16 h [13] | K [14] | K [15] | Activity (Mus musculus) | Activity [16] | inhibition [17] |
| --- | --- | --- | --- | --- | --- | --- | --- | --- | --- | --- | --- | --- | --- | --- | --- | --- | --- | --- | --- |
| O=C1CO[C@H]2CCN(C(=O)N3CCC(Cc4ccc(C(F)(F)F)cc4)CC3)C[C@H]2N1 [listing 1 of 2 here] | 3.3 | Stable | < 10 µL/min/mg | 1.9 µL/min/1e6 cells | 4 µL/min/10^7 cells | 1290 ng/mL | 12200 ng/mL | 1.1 | -195% | Non-Toxic | 7496 nM | 27765 nM | 346 nM | 48 nM | – | – | – | – | – |
| O=C1CO[C@H]2CCN(C(=O)N3CCC(Cc4ccc(C(F)(F)F)cc4)CC3)C[C@H]2N1 [listing 2 of 2 here] | – | – | – | – | – | – | – | – | – | – | – | – | – | – | 2.6 10^5/M/s | 7.5 10^-3/s | Dose-Dependent Effect | 49% | inactive |
